# ChEMBL document CHEMBL1137580, “Synthesis, potency, and in vivo profiles of quinoline containing histamine H3 receptor inverse agonists” (J Med Chem, 2007)
# Calls of active or inactive are those of the source. The rule behind the calls is not given here.
# Legend:
# Rattus norvegicus [1] = assay: Memory enhancing effect in ip dosed adult rat by social recognition memory method; assay type: functional, organism-based
# Procedure, shortened: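 Adult rat explores a juvenile 5 min, separated 2 h, re-exposed 5 min; compound or saline i.p. right after first exposure; investigation ratio (second/first time); ciproxifan 1 mg/kg standard; n ≥ 12, Dunnett's post hoc, P < 0.05; efficacious doses in mg/kg.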
# Brain [2] = assay: Drug level in mouse brain at 1 mg/kg, ip; assay type: ADME, organism-based; parameters: dose 1 mg/kg, route intraperitoneal; settings: in vivo
# Procedure, shortened: (§1)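 Mice dosed i.p. at 1 mg/kg; brain and blood sampled 1 h after dosing, concentrations by HPLC-MS; n ≥ 3, SEM <11% of mean unless stated.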
# [3] = Half life in rat at 1 mg/kg, iv; assay type: ADME, organism-based; parameters: dose 1 mg/kg, route intravenous; settings: in vivo
# [4] = Clearance in rat at 1 mg/kg, iv; assay type: ADME, organism-based; parameters: dose 1 mg/kg, route intravenous; settings: in vivo
# [5] = Oral bioavailability in rat at 1 mg/kg; assay type: ADME, organism-based; settings: in vivo
# Procedure, shortened: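 Oral dosing in rats at 1 mg/kg, n = 3 animals; F (%) given as mean, SEM <20% of mean unless stated.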
# Rattus norvegicus [6] = assay: Volume of distribution in rat at 1 mg/kg, iv; assay type: ADME, organism-based; parameters: dose 1 mg/kg, route intravenous; settings: in vivo
# [7] = Ratio of drug level in brain to blood in mouse at 1 mg/kg, ip; assay type: ADME, organism-based; parameters: dose 1 mg/kg, route intraperitoneal; procedure, shortened: as §1
# [8] = Protein binding in rat plasma; assay type: ADME, cell-free; settings: read-out: PPB (converted)
# [9] = Protein binding in monkey plasma; assay type: ADME, cell-free, Macaca mulatta; settings: rhesus monkey, read-out: PPB (converted)
# [10] = Ratio of drug level in brain to blood in rat at 1 mg/kg, iv; assay type: ADME, organism-based; parameters: dose 1 mg/kg, route intravenous
# Procedure, shortened: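 Rats given 1 mg/kg i.v.; brain and plasma concentrations measured 1 h after dosing by HPLC-MS, and the brain-to-plasma ratio was taken from these; n ≥ 3 animals.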
# Brain [11] = assay: Drug level in rat brain at 1 mg/kg, iv; assay type: ADME, organism-based; parameters: dose 1 mg/kg, route intravenous; settings: in vivo
# Procedure, shortened: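 Rats dosed i.v. at 1 mg/kg; brain concentration measured 1 h post-dose by HPLC-MS; n ≥ 3, SEM <11% of mean unless stated.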
# [12] = Protein binding in dog plasma; assay type: ADME, cell-free, Canis lupus familiaris; settings: read-out: PPB (converted)
# Rattus norvegicus [13] = assay: Memory enhancing effect in ip dosed rat by five trial inhibitory avoidance method at 3 mg/kg; assay type: functional, organism-based; parameters: dose 3 mg/kg
# Rattus norvegicus [14] = assay: Memory enhancing effect in ip dosed adult rat by five trial inhibitory avoidance method; assay type: functional, organism-based
# Homo sapiens = species on record: Homo sapiens; assay: Inhibition of human sigma receptor at 10 uM
# Cytochrome P450 2D6 = Cytochrome P450 2D6 (Homo sapiens, UniProt P10635); assay: Inhibition of CYP2D6 at 10 to 20 uM; assay type: ADME
# Sequence of Cytochrome P450 2D6 (P10635 whole entry): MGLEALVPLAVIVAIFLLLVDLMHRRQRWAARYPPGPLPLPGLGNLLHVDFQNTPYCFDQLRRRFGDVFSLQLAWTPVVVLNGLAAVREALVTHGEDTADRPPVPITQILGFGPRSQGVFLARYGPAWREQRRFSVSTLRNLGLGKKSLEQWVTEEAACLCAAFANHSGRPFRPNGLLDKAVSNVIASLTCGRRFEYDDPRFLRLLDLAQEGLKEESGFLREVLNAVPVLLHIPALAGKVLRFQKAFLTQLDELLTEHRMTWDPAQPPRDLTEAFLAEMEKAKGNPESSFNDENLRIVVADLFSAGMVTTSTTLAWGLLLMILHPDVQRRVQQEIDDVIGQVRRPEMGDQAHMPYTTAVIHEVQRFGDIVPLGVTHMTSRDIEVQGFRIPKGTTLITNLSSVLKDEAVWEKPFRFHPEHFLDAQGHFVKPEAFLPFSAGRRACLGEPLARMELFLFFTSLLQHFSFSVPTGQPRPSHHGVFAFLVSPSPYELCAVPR
# [15] = target: T1, Adenosine receptor A3 (Homo sapiens) (UniProt P0DMS8); assay: Inhibition of human adenosine A3 receptor at 10 uM
# T1 sequence (whole entry): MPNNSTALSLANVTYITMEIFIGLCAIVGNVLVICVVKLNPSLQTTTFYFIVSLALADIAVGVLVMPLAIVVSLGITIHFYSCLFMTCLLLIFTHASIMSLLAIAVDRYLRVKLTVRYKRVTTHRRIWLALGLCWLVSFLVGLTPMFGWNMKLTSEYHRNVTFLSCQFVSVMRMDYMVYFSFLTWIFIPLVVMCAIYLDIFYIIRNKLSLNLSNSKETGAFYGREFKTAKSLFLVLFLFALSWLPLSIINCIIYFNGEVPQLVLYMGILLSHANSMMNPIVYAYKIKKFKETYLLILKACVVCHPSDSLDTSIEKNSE
# Rattus norvegicus [16] = assay: CNS toxicity assessed as hypoactivity in rat at 2.8 mg/kg; assay type: organism-based; parameters: dose 2.8 mg/kg; settings: in vivo
# Plasma [17] = assay: Drug level in rat plasma at 0.3 mg/kg; assay type: ADME, organism-based; parameters: dose 0.3 mg/kg; settings: in vivo
# Cytochrome P450 3A4 = Cytochrome P450 3A4 (Homo sapiens, UniProt P08684); assay: Inhibition of CYP3A4 at 10 to 20 uM; assay type: ADME
# Sequence of Cytochrome P450 3A4 (P08684 whole entry): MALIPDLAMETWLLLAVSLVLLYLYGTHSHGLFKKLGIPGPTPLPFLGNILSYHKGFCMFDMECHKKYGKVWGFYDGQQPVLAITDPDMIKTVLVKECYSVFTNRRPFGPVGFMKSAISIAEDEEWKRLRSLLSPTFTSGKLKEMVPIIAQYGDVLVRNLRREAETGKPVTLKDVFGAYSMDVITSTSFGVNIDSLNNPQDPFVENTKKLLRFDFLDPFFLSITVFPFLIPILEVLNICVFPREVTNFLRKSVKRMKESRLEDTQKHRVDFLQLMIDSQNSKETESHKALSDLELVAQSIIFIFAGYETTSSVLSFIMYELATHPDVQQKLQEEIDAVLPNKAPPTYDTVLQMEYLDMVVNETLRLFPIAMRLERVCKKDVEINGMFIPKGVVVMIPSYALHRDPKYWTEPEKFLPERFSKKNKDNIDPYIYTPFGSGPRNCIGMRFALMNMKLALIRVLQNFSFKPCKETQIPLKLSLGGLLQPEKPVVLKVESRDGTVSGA
# [18] = Photostability of the UV light irradiated compound; assay type: ADME
# Cytochrome P450 2A6 = target: T2, Cytochrome P450 2A6 (Homo sapiens, UniProt P11509); assay: Inhibition of CYP2A6 at 10 to 20 uM; assay type: ADME
# T2 sequence (P11509 whole entry): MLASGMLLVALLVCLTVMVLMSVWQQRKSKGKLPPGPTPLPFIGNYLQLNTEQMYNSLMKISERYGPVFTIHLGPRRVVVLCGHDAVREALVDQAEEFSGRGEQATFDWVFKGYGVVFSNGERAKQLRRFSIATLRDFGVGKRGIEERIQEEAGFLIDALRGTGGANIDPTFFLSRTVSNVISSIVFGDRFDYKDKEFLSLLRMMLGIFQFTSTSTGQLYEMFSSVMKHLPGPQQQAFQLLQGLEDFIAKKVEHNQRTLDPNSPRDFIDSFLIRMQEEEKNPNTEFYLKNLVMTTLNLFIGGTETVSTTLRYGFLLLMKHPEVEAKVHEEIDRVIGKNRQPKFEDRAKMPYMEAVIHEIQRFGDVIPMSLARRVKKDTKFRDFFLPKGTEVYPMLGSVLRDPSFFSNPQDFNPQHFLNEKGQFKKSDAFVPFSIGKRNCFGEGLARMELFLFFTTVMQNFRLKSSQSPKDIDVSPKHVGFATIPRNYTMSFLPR
# [19] = target: T3, Muscarinic acetylcholine receptor M4 (Homo sapiens) (UniProt P08173); assay: Inhibition of human muscarinic M4 receptor at 10 uM
# T3 sequence (whole entry): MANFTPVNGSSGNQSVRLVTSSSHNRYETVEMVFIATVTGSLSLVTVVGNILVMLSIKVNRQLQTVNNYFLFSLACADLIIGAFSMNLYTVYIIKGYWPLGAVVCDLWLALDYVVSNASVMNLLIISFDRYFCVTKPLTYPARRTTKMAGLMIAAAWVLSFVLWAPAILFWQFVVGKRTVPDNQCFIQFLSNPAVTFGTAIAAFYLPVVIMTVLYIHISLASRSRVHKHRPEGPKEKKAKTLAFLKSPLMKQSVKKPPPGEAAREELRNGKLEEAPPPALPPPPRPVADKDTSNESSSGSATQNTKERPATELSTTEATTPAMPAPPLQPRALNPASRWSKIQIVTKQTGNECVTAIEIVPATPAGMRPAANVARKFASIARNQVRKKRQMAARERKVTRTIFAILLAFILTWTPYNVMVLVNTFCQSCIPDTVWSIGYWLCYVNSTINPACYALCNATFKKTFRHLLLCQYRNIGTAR
# Rattus norvegicus [20] = assay: CNS toxicity assessed as hypoactivity in rat at 9.4 mg/kg; assay type: organism-based; parameters: dose 9.4 mg/kg; settings: in vivo
# Cytochrome P450 2E1 = Cytochrome P450 2E1 (Homo sapiens, UniProt P05181); assay: Inhibition of CYP2E1 at 10 to 20 uM; assay type: ADME
# Sequence of Cytochrome P450 2E1 (P05181 whole entry): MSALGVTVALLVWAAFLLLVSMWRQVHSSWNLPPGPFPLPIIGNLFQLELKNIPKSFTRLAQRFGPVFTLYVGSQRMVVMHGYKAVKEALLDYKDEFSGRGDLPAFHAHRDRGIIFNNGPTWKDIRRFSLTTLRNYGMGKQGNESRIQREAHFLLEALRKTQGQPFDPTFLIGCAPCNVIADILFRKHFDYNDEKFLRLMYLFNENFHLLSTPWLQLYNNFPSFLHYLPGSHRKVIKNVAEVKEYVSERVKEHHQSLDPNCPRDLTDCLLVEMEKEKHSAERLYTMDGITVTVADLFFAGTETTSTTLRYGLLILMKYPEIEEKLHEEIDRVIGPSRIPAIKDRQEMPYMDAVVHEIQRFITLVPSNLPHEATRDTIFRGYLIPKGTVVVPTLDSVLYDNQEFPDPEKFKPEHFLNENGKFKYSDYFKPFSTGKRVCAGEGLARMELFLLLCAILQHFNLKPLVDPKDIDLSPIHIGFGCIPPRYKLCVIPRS
# Cytochrome P450 2C9 = Cytochrome P450 2C9 (Homo sapiens, UniProt P11712); assay: Inhibition of CYP2C9 at 10 to 20 uM; assay type: ADME
# Sequence of Cytochrome P450 2C9 (P11712 whole entry): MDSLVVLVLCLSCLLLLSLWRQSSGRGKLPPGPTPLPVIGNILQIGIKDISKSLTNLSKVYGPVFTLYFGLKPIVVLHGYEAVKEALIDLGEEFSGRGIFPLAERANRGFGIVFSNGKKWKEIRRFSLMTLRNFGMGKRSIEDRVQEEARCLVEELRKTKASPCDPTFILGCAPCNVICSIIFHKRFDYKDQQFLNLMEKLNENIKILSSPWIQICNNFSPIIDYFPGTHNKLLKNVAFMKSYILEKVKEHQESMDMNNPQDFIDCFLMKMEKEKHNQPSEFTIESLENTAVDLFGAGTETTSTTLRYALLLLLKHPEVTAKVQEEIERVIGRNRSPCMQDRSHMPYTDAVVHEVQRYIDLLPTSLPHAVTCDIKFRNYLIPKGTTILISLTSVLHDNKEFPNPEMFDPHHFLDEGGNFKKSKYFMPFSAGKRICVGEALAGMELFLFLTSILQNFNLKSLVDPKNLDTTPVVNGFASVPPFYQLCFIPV
# Cytochrome P450 2C19 = Cytochrome P450 2C19 (Homo sapiens, UniProt P33261); assay: Inhibition of CYP2C19 at 10 to 20 uM; assay type: ADME
# Sequence of Cytochrome P450 2C19 (P33261 whole entry): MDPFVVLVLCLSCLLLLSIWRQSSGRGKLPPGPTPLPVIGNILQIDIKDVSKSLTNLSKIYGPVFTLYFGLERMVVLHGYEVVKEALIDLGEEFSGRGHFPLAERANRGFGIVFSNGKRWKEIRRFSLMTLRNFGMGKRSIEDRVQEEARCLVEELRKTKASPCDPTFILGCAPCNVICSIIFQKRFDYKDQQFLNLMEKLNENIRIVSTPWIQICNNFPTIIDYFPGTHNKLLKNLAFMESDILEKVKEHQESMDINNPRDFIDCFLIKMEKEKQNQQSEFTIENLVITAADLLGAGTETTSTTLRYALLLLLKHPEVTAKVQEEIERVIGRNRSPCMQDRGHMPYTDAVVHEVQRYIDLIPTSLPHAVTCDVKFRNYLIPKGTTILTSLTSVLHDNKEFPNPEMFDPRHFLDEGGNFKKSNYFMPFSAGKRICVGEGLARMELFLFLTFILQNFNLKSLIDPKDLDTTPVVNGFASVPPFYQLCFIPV
# [21] = Solubility in water at pH 7; assay type: physicochemical
# Rattus norvegicus [22] = assay: CNS toxicity assessed as piloerection in rat at 9.4 mg/kg; assay type: organism-based; parameters: dose 9.4 mg/kg; settings: in vivo
# Cytochrome P450 1A2 = target: T4, Cytochrome P450 1A2 (Homo sapiens, UniProt P05177); assay: Inhibition of CYP1A2 at 10 to 20 uM; assay type: ADME
# T4 sequence (P05177 whole entry): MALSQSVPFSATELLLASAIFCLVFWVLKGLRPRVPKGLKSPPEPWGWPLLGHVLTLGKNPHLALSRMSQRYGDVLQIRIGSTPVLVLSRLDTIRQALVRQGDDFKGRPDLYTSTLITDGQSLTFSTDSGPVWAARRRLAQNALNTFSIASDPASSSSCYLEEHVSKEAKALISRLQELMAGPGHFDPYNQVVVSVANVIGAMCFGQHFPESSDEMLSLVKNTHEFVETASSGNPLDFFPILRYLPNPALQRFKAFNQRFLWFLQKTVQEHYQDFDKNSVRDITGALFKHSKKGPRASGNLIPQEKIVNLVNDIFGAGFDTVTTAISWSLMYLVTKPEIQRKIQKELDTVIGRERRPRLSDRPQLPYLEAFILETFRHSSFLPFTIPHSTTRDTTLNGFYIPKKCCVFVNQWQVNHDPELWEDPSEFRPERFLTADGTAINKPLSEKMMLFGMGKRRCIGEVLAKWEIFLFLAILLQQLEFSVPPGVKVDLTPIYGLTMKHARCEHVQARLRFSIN
# Rattus norvegicus [23] = assay: CNS toxicity assessed as piloerection in rat at 2.8 mg/kg; assay type: organism-based; parameters: dose 2.8 mg/kg; settings: in vivo
# [24] = Bioavailability in dog; assay type: ADME, organism-based, Canis lupus familiaris; settings: in vivo
# L-type calcium channel = L-type calcium channel (Homo sapiens, UniProt O60840+Q01668+Q13698+Q13936); assay: Inhibition of human L-type calcium channel at 10 uM
# Plasma [25] = assay: Drug level in rat plasma at 0.1 mg/kg; assay type: ADME, organism-based; parameters: dose 0.1 mg/kg; settings: in vivo
SMILES,Activity (Rattus norvegicus [1]),Drug uptake (Brain [2]) [ng/g],half-life [3] [h],clearance [4] [mL/min/kg],bioavailability [5] [%],Vbeta (Rattus norvegicus [6]) [L/kg],Kp [7],fraction unbound [8],fraction unbound [9],Kp [10],Drug uptake (Brain [11]) [ng/g],fraction unbound [12],Activity (Rattus norvegicus [13]),Activity (Rattus norvegicus [14]),also measured
O=C(c1ccc(OCCCc2c[nH]cn2)cc1)C1CC1,Active,–,–,–,–,–,–,–,–,–,–,–,–,–,–
Cc1c(-c2ccc3cc(CCN4CCC[C@H]4C)ccc3n2)cnn1-c1ccccn1,–,1659,2.4,19.7,75,4.1,23,–,–,–,–,–,–,–,–
Cc1nc2ncccc2cc1-c1ccc2cc(CCN3CCC[C@H]3C)ccc2n1,Active,–,2,42.3,30,9.2,–,0.39,0.5,0.4,50,0.57,–,–,–
CCOc1ccc(-n2ncc(-c3ccc4cc(CCN5CCC[C@H]5C)ccc4n3)c2C)nn1,Active,3242,8.3,8.83,70,7.4,42,0.11,0.21,–,–,–,Active,Active,–
Cc1cc2ncc(-c3ccc4cc(CCN5CCC[C@H]5C)ccc4n3)c(C)n2n1,Active,174,5.3,14,90,6.3,1.5,0.3,0.45,1.6,440,0.4,Active,Active,inhibition (Homo sapiens): 96%; Activity (Cytochrome P450 2D6): Not Active; inhibition [15]: 69%; Activity (Rattus norvegicus [16]): Non-toxic; Cp (Plasma [17]): 19.2 ng/mL; Activity (Cytochrome P450 3A4): Not Active; Activity [18]: Not Active; Activity (Cytochrome P450 2A6): Not Active; inhibition [19]: 74%; Activity (Rattus norvegicus [20]): Toxic; Activity (Cytochrome P450 2E1): Not Active; Activity (Cytochrome P450 2C9): Not Active; Activity (Cytochrome P450 2C19): Not Active; solubility [21]: 8.7 mg/mL; Activity (Rattus norvegicus [22]): Toxic; Activity (Cytochrome P450 1A2): Not Active; Activity (Rattus norvegicus [23]): Non-toxic; bioavailability [24]: 72%; inhibition at 10 µM (L-type calcium channel): 63%
Cc1nn(C)cc1-c1ccc2cc(CCN3CCC[C@H]3C)ccc2n1,Active,–,1.7,61.7,58,9,–,0.38,0.5,1.8,425,0.42,Active,Active,inhibition (Homo sapiens): 86%; Activity (Cytochrome P450 2D6): Not Active; Cp (Plasma [25]): 2.5 ng/mL; Activity (Rattus norvegicus [16]): Non-toxic; Activity (Cytochrome P450 3A4): Not Active; Activity [18]: Not Active; Activity (Cytochrome P450 2A6): Not Active; Activity (Rattus norvegicus [20]): Toxic; Activity (Cytochrome P450 2E1): Not Active; Activity (Cytochrome P450 2C9): Not Active; Activity (Cytochrome P450 2C19): Not Active; solubility [21]: 21 mg/mL; Activity (Cytochrome P450 1A2): Not Active; bioavailability [24]: 77%
Cc1nc(N2CCCC2)ncc1-c1ccc2cc(CCN3CCC[C@H]3C)ccc2n1,Active,718,4,24.2,98,8.5,16,–,–,–,–,–,–,–,–
C[C@@H]1CCCN1CCc1cc2cc(-c3ccc(C#N)cc3)ccc2o1,–,1728,–,25,–,11.6,–,0.06,0.06,–,3082,0.09,–,–,–
